In brackets after ≈: the same amount, converted by molar mass. Activity calls are given as the source filed them. No cut-off for these calls is given here.
Tests used:
Candida albicans [1] = assay: Antibiofilm activity against Candida albicans ATCC 24433 at 1000 ug/ml after 24 hrs by XTT-based colorimetric assay; format: functional, organism-based
Method in brief: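 Biofilms grown from overnight YPD cells, PBS-washed and resuspended to 1.0 × 10^6 cfu/mL in RPMI-1640 plus MOPS, 37 °C for 24 h. After three PBS washes, treated a further 24 h at 37 °C. Then 0.5 mg/mL XTT for 2 h, read at 490 nm. MIC taken as the lowest concentration giving ≥80% reduction in XTT reduction.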

Candida albicans [2] = assay: Antifungal activity against Candida albicans ATCC 24433 assessed as growth inhibition after 24 hrs by broth microdilution assay; format: functional; conditions: ATCC 24433, 24 h
Method in brief: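 Broth microdilution: 24-h colonies suspended in 0.85% saline, diluted in RPMI-1640 with MOPS to 1.0 × 10^4 cfu/mL final, mixed 1:1 with sample; 35 °C, 24 h; OD 595 nm. MIC = lowest concentration giving 80% growth reduction. Fluconazole positive control; SD from three independent experiments.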

Candida albicans [3] = assay: Antibiofilm activity against Candida albicans ATCC 24433 after 24 hrs by XTT-based colorimetric assay; format: functional; conditions: ATCC 24433, 24 h
Method in brief: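 XTT assay: YPD overnight culture, PBS-washed, 1.0 × 10^6 cfu/mL in RPMI-1640/MOPS; biofilms formed at 37 °C for 24 h, washed, then treated 24 h at 37 °C; 0.5 mg/mL XTT for 2 h, read at 490 nm. MIC = lowest concentration giving ≥80% reduction in XTT signal.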

Candida albicans [4] = assay: Antibiofilm activity against Candida albicans ATCC 24433 at 1000 ug/ml after 24 hrs by scanning electron microscopic analysis; format: functional, organism-based
Method in brief: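 Biofilms grown from 1.0 × 10^6 cfu/mL suspensions on poly-L-lysine-treated glass coverslips, 37 °C for 24 h. PBS-washed three times, then exposed to drug for another 24 h. Fixed overnight in 2.5% glutaraldehyde in 0.2 M PBS (pH 7.2), then 1% osmium for 2 h. Ethanol-dehydrated, critical-point dried, gold-coated, and imaged by SEM at high vacuum, 10 kV.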

OC(Cn1cncn1)(Cn1cncn1)c1ccc(F)cc1F [FLUCONAZOLE]
Activity (Candida albicans [1]): inactive
MIC80 (Candida albicans [2]): 0.25 µg/mL (≈ 0.816 µM)
MIC80 (Candida albicans [3]): > 1000 µg/mL
Activity (Candida albicans [4]): inactive
